Shown are actives, neighbours in structure and some others; about 2.3% of the full set was active somewhere.
MEKK2 mut-MEK5 – MEK5 binding signal on mutant MEKK2 PB1, primary screen, biochemical, multiplex bead flow cytometry, Alexa488-MEK5; 290,000 tested, 0.35% active; Alexa488-MEK5 binding to MEKK2 mutant; percent response, % at 10 µM; in the data active = percent response above about 24%, passing the limit was not always enough
MEKK3 PB1 HTS – modulators of MEKK3-MEK5 PB1 binding, primary screen, biochemical, wildtype MEKK3, multiplex bead flow cytometry, Alexa488-MEK5. bead-based flow cytometry, Alexa488-MEK5 binding to MEKK3; actives lie on both sides; 0 = blocked by unlabeled MEK5, 100 = vehicle. binding response (% of control), % at 10 µM. 290,000 tested, 1.4% active;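 active = binding response more than 3 SD above or below the average of its plate-row segment, actives on both sides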;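 also: Alexa488 bead fluorescence after subtracting the streptavidin-only scavenger bead signal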
Target sequence (Q99759 whole entry, looked up): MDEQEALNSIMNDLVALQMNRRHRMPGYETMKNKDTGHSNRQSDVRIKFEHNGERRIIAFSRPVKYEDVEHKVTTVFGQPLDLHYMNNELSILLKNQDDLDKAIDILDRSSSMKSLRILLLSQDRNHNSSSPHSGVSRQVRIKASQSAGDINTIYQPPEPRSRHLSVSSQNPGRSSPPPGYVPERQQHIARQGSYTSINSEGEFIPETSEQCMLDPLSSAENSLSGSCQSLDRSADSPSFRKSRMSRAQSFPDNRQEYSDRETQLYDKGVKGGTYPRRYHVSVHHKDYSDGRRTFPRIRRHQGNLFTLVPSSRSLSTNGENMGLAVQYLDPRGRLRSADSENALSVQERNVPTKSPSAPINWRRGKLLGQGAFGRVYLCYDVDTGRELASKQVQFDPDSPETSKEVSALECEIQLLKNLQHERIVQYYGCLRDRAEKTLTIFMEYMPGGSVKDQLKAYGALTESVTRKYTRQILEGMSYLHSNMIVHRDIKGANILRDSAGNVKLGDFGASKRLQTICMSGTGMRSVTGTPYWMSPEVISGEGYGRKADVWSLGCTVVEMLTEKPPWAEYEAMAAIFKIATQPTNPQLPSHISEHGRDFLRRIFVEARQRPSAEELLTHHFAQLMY
ABCB1 inh – ABCB1 efflux pump inhibitors, primary screen, cell-based, multiplex, flow cytometry, ABCG2 counter-screen; 190,000 tested, 0.067% active; CCRF-Adr cells, JC-1 efflux; inhibition, % at 6.6 µM; ATP-dependent translocase ABCB1 (Homo sapiens), P08183; in the data active = inhibition above about 40%;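 also: 0% = vehicle and 100% = reference inhibitor; higher value means more JC-1 retained so stronger ABCB1 efflux block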
MEKK2wt PB1 HTS – modulators of MEK5 binding to wildtype MEKK2, primary screen, biochemical, multiplex bead flow cytometry, Alexa488-MEK5 | Mitogen-activated protein kinase kinase kinase 2 (Homo sapiens), Q9Y2U5 | Alexa488-MEK5 binding to MEKK2 WT; actives lie on both sides | binding response (% of control), % at 10 µM | 290,000 tested, 1.1% active; in the data active = binding response below about 67% or above about 130%
ABCG2 inh – ABCG2 efflux pump inhibitors, primary screen, multiplex with ABCB1, IgMXP3 cells, flow cytometry | Broad substrate specificity ATP-binding cassette transporter ABCG2 (Homo sapiens), Q9UNQ0 | JC-1 efflux | inhibition, % at 6.6 µM | 190,000 tested, 0.1% active;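 active = inhibition above 80%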;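 also: 0% = DMSO and 100% = nicardipine control wells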
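Times: 10 min at 25 °C | Test system: Two drug-resistant human cell lines, ABCG2 and ABCB1 | Quantity: 3 million cells/mL final, two lines in 1:1 ratio | Signal: Flow cytometry, 530 nm JC-1 signal | Dosing: Compound at 6.6 µM | Controls: Nicardipine and DMSO wells | Reagent: JC-1 as fluorescent efflux pump substrate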
MEKK2wt confirm – modulators of MEK5 binding to wildtype MEKK2, confirmation, biochemical, single concentration, multiplex bead flow cytometry. shares compounds with MEKK3 PB1 HTS. Alexa488-MEK5 binding to MEKK2 WT; actives lie on both sides. binding response (% of control), % at 10 µM. 5,900 tested, 2.4% active; in the data active = binding response below about 16% or above about 210%; inactive = in between
MEKK2mut confirm – mutant MEKK2 PB1-MEK5 binding signal retest – biochemical, single concentration, multiplex bead flow cytometry, confirmation. percent response, % at 10 µM. 5,900 tested, 2% active. shares compounds with MEKK3 PB1 HTS. AID 1893, 2009. Alexa488-MEK5 binding to MEKK2 mutant; in the data active = percent response mostly above about 71%, no sharp cut-off; inactive = mostly below about 38%;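 also: higher means compound restores mutant binding toward wildtype level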
MEKK3-MEK5 inh – MEKK3 wild-type PB1 binding to MEK5, inhibitors, confirmation, biochemical, bead multiplex flow cytometry, single concentration, wildtype | binding response (% of control), % at 10 µM | Alexa488-MEK5 binding to MEKK3; hits give low values | 5,900 tested, 1.8% active | shares compounds with MEKK3 PB1 HTS;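 active = binding response below 72% of control, or above a set upper limit, though filed actives all read lower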;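 also: 100% = DMSO only wells and 0% = binding blocked by excess unlabeled MEK5; lower values mean stronger disruption of MEK5 binding to MEKK3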
An asterisk follows results filed as active; x = not tested or not shown; [ ] = dose if it differs, or a comment.

SMILES	MEKK2 mut-MEK5	MEKK3 PB1 HTS	ABCB1 inh	MEKK2wt PB1 HTS	ABCG2 inh	MEKK2wt confirm	MEKK2mut confirm	MEKK3-MEK5 inh
Cc1ccc2nsnc2c1S(=O)(=O)Nc1ccccc1C(=O)O	6.0	99.0	x	99.0	x	x	x	x
CCCCNCC(=O)Nc1ccc(NC(=O)CNCCCC)cc1	27.0*	113.0	0.8	144.0*	3.4	124.0	12.0	100.0
CCN(C(=O)COC(=O)CSc1ccc(C(N)=O)cc1[N+](=O)[O-])C1CCCCC1	4.0	103.0	x	105.0	x	x	x	x
Cc1cc(C)cc(NC(=O)c2ccc([N+](=O)[O-])o2)c1	-5.0	106.0	1.3	97.0	21.5	x	x	x
CCc1cccc(C)c1NC(=S)NCc1ccc2c(c1)cc(C)n2C	-3.0	84.0	-0.1	72.0*[inhibitor]	1.2	104.0	5.0	105.0
CC(C)(C)NC(=O)COc1ccc(CNCc2cccs2)cc1	-27.0	2.0*[inhibitor]	0.1	-1.0*[inhibitor]	0.1	109.0	9.0	102.0
COc1ccc(N(CC(=O)Nc2ccccc2C(N)=O)S(=O)(=O)c2ccc(C)c([N+](=O)[O-])c2)cc1	-3.0	73.0	0.0	73.0	0.1	x	x	x
Brc1ccc(-c2nnc3ccc(N4CCN(c5ccccc5)CC4)nn23)cc1	-21.0	0.0*[inhibitor]	1.7	-1.0*[inhibitor]	7.4	98.0	-8.0	101.0
CCOC(=O)Cn1c(=N)n(CCOc2ccc(OC)cc2)c2ccccc21	8.0	106.0	0.8	114.0	1.7	x	x	x
NCCCC[C@@H]1NC(=O)c2cc([N+](=O)[O-])cc(F)c2NCCCC[C@@H](C(N)=O)NC(=O)CNC1=O	12.0	113.0	-0.4	135.0*	0.0	104.0	2.0	103.0
CC(C)c1ccc(NC(=O)CSc2ncccc2C(=O)Oc2cccc([N+](=O)[O-])c2)cc1	0.0	148.0*	0.8	106.0	20.9	99.0	-2.0	97.0
O=C(CSc1nc2ccccc2c(=O)n1-c1ccccc1)N1CCN(CCO)CC1	-21.0	2.0*[inhibitor]	0.5	3.0*[inhibitor]	2.4	96.0	1.0	104.0
Cn1c(=O)c2c(nc(CN3CCN(C(=O)c4ccco4)CC3)n2CC(=O)C(C)(C)C)n(C)c1=O	1.0	103.0	x	101.0	x	x	x	x
CC(C)CN(C(=O)c1ccc(F)cc1F)c1c(N)n(CC(C)C)c(=O)[nH]c1=O	-1.0	100.0	x	98.0	x	x	x	x
O=C(c1ccc(Br)o1)N1CCN(Cc2ccccc2Cl)CC1	0.0	99.0	x	100.0	x	x	x	x
CCOC(=O)C1=C(C)C(c2ccc(OC)cc2)NC(=O)N1 (configuration not stated)	6.0	101.0	0.3	106.0	4.5	x	x	x
Oc1ccc2ccccc2c1CN1CCN(C/C=C/c2ccccc2)CC1	25.0*	117.0	x	140.0*	x	122.0	13.0	104.0
CCN(CC)c1ccc2cc(C(=O)Nc3ccccn3)c(=O)oc2c1	-4.0	93.0	-0.4	58.0*[inhibitor]	-1.4	66.0	-17.0	92.0
COC(=O)c1cc(NC(=O)c2ccc(F)cc2)cc(C(=O)OC)c1	103.0*	89.0	0.6	x	2.6	98.0	-2.0	98.0
COC(=O)c1ccc2c(=O)n(CCCCCC(=O)N3CCN(c4ccccc4)CC3)c(=O)[nH]c2c1	6.0	122.0*	7.5	119.0	35.5	100.0	0.0	102.0
Cc1cc[n+](-c2[nH]c(=O)sc2/C=N/NC([S-])=Nc2ccccc2)cc1	-1.0	86.0	-0.1	97.0	-0.6	x	x	x
Cn1c(N/N=C\c2cccc(O)c2)cc(=O)n(C)c1=O	0.0	146.0*	0.3	107.0	14.4	101.0	-7.0	98.0
COc1cccc(N/C(SCc2ccccc2Cl)=C(/C#N)C(=O)NCc2cccs2)c1	-1.0	121.0	-0.4	98.0	-2.4	x	x	x
O=C(Cc1ccc(Cl)cc1)Nc1ccccc1Sc1ccccc1	-2.0	95.0	0.6	93.0	10.7	x	x	x
CCCCCc1ccc(OCCC[n+]2ccccc2)c(CCCCC)c1	19.0	96.0	x	145.0*	x	146.0	30.0	104.0
SMILES	MEKK2 mut-MEK5	MEKK3 PB1 HTS	ABCB1 inh	MEKK2wt PB1 HTS	ABCG2 inh	MEKK2wt confirm	MEKK2mut confirm	MEKK3-MEK5 inh
CCCN1CCC(=O)N(CCN=[N+]=[N-])CC1	-2.0	105.0	x	105.0	x	x	x	x
O=C(CN1N=C(c2ccc(Cl)cc2)CCC1=O)NCc1cccnc1	1.0	142.0*	0.3	110.0	13.7	99.0	-2.0	103.0
CCNCC(=O)N1c2ccccc2CCc2ccc(NC(C)=O)cc21	-3.0	93.0	0.2	102.0	0.0	x	x	x
Cc1ccc(NC(=O)CNC(=O)c2ccc(C)o2)cc1	-17.0	29.0*[inhibitor]	x	46.0*[inhibitor]	x	104.0	3.0	104.0
O=C(CN1CCOCC1)Nc1ccccc1Sc1ccc(Cl)cc1	0.0	129.0*	1.0	103.0	4.1	98.0	-7.0	100.0
CSc1ncc(C(=O)Nc2cccc(Cl)c2)c(C)n1	2.0	99.0	x	95.0	x	x	x	x
Cc1ccc(Nc2cc(C)nc(N3CCOCC3)n2)cc1	7.0	101.0	0.8	100.0	5.5	x	x	x
O=C1OC(CO)CN1Cc1ccccc1 (configuration not stated)	1.0	103.0	x	105.0	x	x	x	x
Cc1cccc(C(=O)N[C@H](C(=O)Nc2nc3ccccc3[nH]2)C(C)C)c1	5.0	132.0*	0.4	120.0	1.8	99.0	-5.0	102.0
O=C(OCc1ccccc1)/C(=C/c1cccc(Br)c1)NC(=O)c1ccco1	7.0	107.0	x	109.0	x	x	x	x

High-throughput results as filed in PubChem.
